According to PMC5713684 (International Journal of Nanomedicine, 2017):
No end group written: not given here. *: point of attachment. Octanoyl = CCCCCCCC(=O)*

Experiments:
[1] = cited from earlier work
[2] = Isothermal titration calorimetry of Ghrl with AL-free; assay type: binding; conditions: ITC, AL-free 10 mg/mL injected into Ghrl 1 mg/mL, PBS pH 7.4, 26°C, mean of n=2
In short: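 Empty anionic liposomes (10 mg/mL in PBS pH 7.4) were injected stepwise into ghrelin (1 mg/mL in PBS) in the measuring cell. Each injection lasted 14.5 s, with 600 s spacing until steady state. Solutions were degassed beforehand, water served as reference and stirring was 300 rpm. A PBS-only blank was titrated. Heats were fitted to a cumulative model for K, ΔG, ΔH and TΔS. The titration was done twice and averaged.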

[3] = Ghrl-stability evaluation; assay type: physicochemical; conditions: Ghrl 1 mg/mL, physiological pH, 4–60°C, up to 48 hours, HPLC/UV
In short: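 Ghrelin at 1 mg/mL was held at 4, 25, 37 and 60°C in water, PBS pH 7.4, HBSS pH 7.4 and pharmacopoeial buffers from pH 2 to 10.4 (PBS, acetate, phosphate, boric acid, borate). Samples were drawn at 0.5–6, 24 and 48 h. Remaining peptide was quantified by reversed-phase HPLC/UV on an ODS column at 37°C, using water/acetonitrile mobile phases with 0.1% TFA.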

[4] = human plasma; cited from earlier work

ghrelin (GSS(Octanoyl)FLSPEHQRVQQRKESKKPPAKLQPR; UniProt Q9UBU3 24-51, looked up) [Ghrl]
isoelectric point [1]: 11.5
Binding coefficient K [2]: 0.875 mM⁻¹
Stability of Ghrl on prolonged heating [3]: without any degradation
plasmatic half-life t½ [4]: 9 to 13 min
